This is a sample that favours compounds with a hit; in the whole collection about 4.4% have one here.
HSF1 inh: HSF1 inhibition; NIH3T3-HGL HSE-luciferase, MG132-induced, luminescence 8 h; active compounds read low; activity change, negative = inhibition, % at 7.5 µM (by protocol); 0.77% of 300,000 active; AID 2098;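 active = more than half of replicate wells show activity change below -50%, luminescence cut by over half; inconclusive = some wells, but at most half, below -50%; inactive = no replicate well below -50%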;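 note: luciferase reports HSF-1 transcriptional activity via heat shock element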
HIF act: HIF pathway transcriptional activation | U2OS HRE-luciferase reporter, luminescence; normalized: DMSO 0%, desferrioxamine 100% | activation, % at 7.5 µM (by protocol) | 0.32% of 300,000 active | AID 1910;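 active = mean activation of at least 10% of the iron chelator positive control signal, with at least half of replicates also reaching 10%; inconclusive = mean and replicate majority disagree about reaching 10%; inactive = mean and most replicates under 10%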
T cruzi repl: T. cruzi replication inhibition | T. cruzi beta-gal in NIH3T3, luminescence, 90 h | inhibition, % (no concentration beside the values) | 1.4% of 300,000 active | AID 1885;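 active = mean inhibition across valid replicates above about 55%, limit read from the data; inconclusive = mean below that limit but half or more replicates reach it; inactive = mean below it, under half of replicates reach it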;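 note: signal also drops with host cell toxicity which is not excluded here; higher percent means less beta-gal luminescence so fewer parasites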
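Material: NIH/3T3 host cells with β-galactosidase reporter T. cruzi; Input: 5,000 host fibroblasts per well; Medium: DMEM, 2% fetal bovine serum; Compound: 50 nL DMSO compound solution per well; Schedule: 3 h host attachment, then at least 90 h co-culture; Detection: luminescent β-galactosidase signal after 60 min lysis.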
HSF1 activator: increases HSF-1 driven luciferase reporter signal; 1.7% of 300,000 active; NIH3T3-HGL HSF-1 luciferase reporter, MG132, 8 h; 100% = twice DMSO control signal; activation, % at 9 µM;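 active = mean replicate activation of at least 50% with a set share of replicates each reaching 50%; inconclusive = only one of those two conditions met; inactive = mean below 50% and too few replicates reaching it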
Calb FLC: C. albicans growth modulation with fluconazole | AID 1979 | 0.57% of 300,000 active | growth inhibition, % (test concentration not listed) | C. albicans CaCi-2 + fluconazole, Alamar Blue growth, 48 h;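 active = growth inhibition above about 58% in most replicates, limit read from the data, passing the limit was not always enough; inconclusive = exactly half the replicates above a set limit; inactive = most replicates below a set limit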;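 note: all wells also contain fluconazole at 8 µg/ml as a sub-toxic cotreatment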
A number is an active result; 0 = inactive; ? = inconclusive; - = not tested or not shown.

SMILES	HSF1 inh	HIF act	T cruzi repl	HSF1 activator	Calb FLC
Cc1ccccc1-c1ccc(Nc2ccc(N3CCOCC3)cc2)nn1	0	0	70	0	0
CNC(=O)COC(=O)c1c2c(nc3ccccc13)CCC2	0	0	0	0	110
Cc1cccc(C)c1NC(=S)NC(=O)c1ccc(Br)o1	0	0	0	0	0
Cc1cc2c(cc(C(=O)OCC(=O)NCc3ccco3)n2C)s1	0	0	0	0	102
CC1CCCN(C(=O)c2ccccc2OC2CCN(S(C)(=O)=O)CC2)C1 (stereo not drawn)	0	0	0	64.1	0
O=C(CCn1c(=S)oc2ccccc21)N1CCCCC1	0	0	0	54	0
COc1ccc(CCNC(=O)c2ccc(CNS(=O)(=O)c3ccc(C(C)(C)C)cc3)cc2)cc1OC	0	0	0	0	0
COc1ccc(S(=O)(=O)N2CCCCCC2)cc1N(C)S(=O)(=O)c1ccc(Cl)cc1	0	0	64.3	0	0
Cc1oc2ccc(NS(=O)(=O)c3ccc(C(C)(C)C)cc3)cc2c1C(=O)Nc1ccccc1	0	0	0	61	0
C[C@H](NC(=O)C1CCN(S(=O)(=O)c2ccccc2)CC1)C(=O)NCc1ccco1	0	0	0	0	0
Cc1ccn2c(C(=O)N/N=C/c3ccc(Cl)cc3)c(C)nc2c1	0	0	0	0	0
CCCCCn1c(Sc2nc3ccccc3s2)nc2c1c(=O)[nH]c(=O)n2C	0	-	0	58	0
Cc1ccc(-c2noc(CCC(=O)Nc3ccccc3C)n2)cc1	0	0	0	0	0
O=S(=O)(c1ccc(F)cc1)c1snnc1-c1ccccc1	0	0	0	0	0
CC1(c2nnc(Cc3ccccc3)o2)CC(c2cccc(F)c2)=NO1 (stereo not drawn)	0	0	0	0	0
CCN(CC)CCNC(=O)c1cc2c(s1)-c1ccccc1SC2	0	0	54.9	0	0
CCCNC(=O)c1cc2nc(-c3ccccc3)cc(C(F)(F)F)n2n1	0	96	0	0	0
CC(CCc1ccccc1)NC(=O)CN1CCc2ccccc2C1 (stereo not drawn)	0	0	0	94	0
CCOc1ccc(C)cc1S(=O)(=O)n1ccnc1	0	0	0	0	0
CC(C)NC(=O)NC(=O)COc1ccc(Br)cc1Br	0	0	0	87	0
CC(C)(C)C(=O)Nc1cc2c3c(c1)CCN3C(=O)CC2	0	0	0	0	0
COc1cc(OC)c(N(C)S(=O)(=O)c2cccc(C(=O)NC(C)C3CC4CCC3C4)c2)cc1Cl (stereo not drawn)	0	0	0	0	0
CCOC(=O)Cc1csc(NC(=O)/C=C\c2ccccc2Cl)n1	0	0	0	0	0
CN1CCN(C(CNS(=O)(=O)c2ccc(F)cc2)c2cccnc2)CC1 (stereo not drawn)	0	0	0	0	0
COC(=O)c1cccc(CSc2nc3ccccc3[nH]2)c1	0	0	0	55	0
SMILES	HSF1 inh	HIF act	T cruzi repl	HSF1 activator	Calb FLC
CC(NC(=O)CN1CCc2ccccc21)c1ccccc1 (stereo not drawn)	0	0	0	0	0
CCC1=NN(C(=O)c2ccc(Cl)cc2)C(O)(c2ccc(C)cc2)C1 (stereo not drawn)	0	0	0	0	0
Cc1ccn2c(Nc3ccccc3C)c(-c3ccncc3)nc2c1	0	0	61	0	0
CCC(=O)N1CCN(c2ccc(NC(=O)COc3ccc(CC)cc3)cc2)CC1	0	0	0	67.2	0
Cc1ccc(CCNC(=O)CNC(=S)N(Cc2ccccc2)Cc2cccnc2)cc1	0	0	72	0	0
COc1ccccc1N1CCN(C(=O)c2ccc3[nH]c(C)c(C)c3c2)CC1	0	0	0	0	0
N#Cc1ccc(Cl)cc1NC(=O)CNCc1cccs1	0	0	0	64.8	0
O=C(O)c1ccc(COc2ccccc2Cl)cc1	0	0	0	0	0
CCOC(=O)C1(Cc2ccccc2)CCN(Cc2cnc(N3CCOCC3)s2)CC1	0	0	59	0	0
CCOCCCn1c(=N)c(C(=O)NCc2ccc3c(c2)OCO3)cc2c(=O)n3ccccc3nc21	0	0	59.5	0	0
COC(=O)c1sc(N)c(C(=O)OC)c1COC(=O)c1c(C)noc1C	0	0	0	0	0
Cc1c(Cl)cccc1NC(=S)N(Cc1cccnc1)Cc1ccccc1Cl	0	0	75.3	0	0
CC(=O)/C(=N/Nc1ccccc1)Sc1nnc(C(O)c2ccccc2)n1-c1ccccc1 (stereo not drawn)	0	0	0	0	0
S=C(NCCc1ccccc1)N1CCn2cccc2C1c1cccnc1 (stereo not drawn)	0	0	68	0	0
CC1(C)C2CCC(C2)C1(C)N=C1OC(CCl)CS1 (stereo not drawn)	0	0	0	0	0
O=C(NCCc1nc2ccccc2[nH]1)/C(=C/c1ccco1)NC(=O)c1ccccc1Br	0	0	0	0	0
CC12CN3CC(C)(CN(C1)C3c1ccc([N+](=O)[O-])o1)C2=O (stereo not drawn)	-	0	80	-	0
CN(CC(=O)Nc1ccc(C#N)cc1)Cc1ccc(Cl)cc1	0	0	0	0	0
COc1ccc(C(CC(=O)c2ccccc2)CC(=O)c2ccccc2)cc1	0	0	0	0	0
CCn1cc(C(=O)OCC(=O)c2cc(C)n(-c3ccccc3F)c2C)c(=O)c2ccc(C)nc21	0	0	0	0	0
O=C(CN1CCN(S(=O)(=O)c2ccc3ccccc3c2)CC1)Nc1ccc2c(c1)CCC2	0	0	0	0	0
C=CCOc1ccccc1CNc1ccc2c(c1)OCCO2	?	0	73	0	0

Compound activity (PubChem BioAssay)
